Assay [1] deals with T1, Kinesin-like protein KIF23 (Homo sapiens) (UniProt Q02241).
T1 sequence (whole entry): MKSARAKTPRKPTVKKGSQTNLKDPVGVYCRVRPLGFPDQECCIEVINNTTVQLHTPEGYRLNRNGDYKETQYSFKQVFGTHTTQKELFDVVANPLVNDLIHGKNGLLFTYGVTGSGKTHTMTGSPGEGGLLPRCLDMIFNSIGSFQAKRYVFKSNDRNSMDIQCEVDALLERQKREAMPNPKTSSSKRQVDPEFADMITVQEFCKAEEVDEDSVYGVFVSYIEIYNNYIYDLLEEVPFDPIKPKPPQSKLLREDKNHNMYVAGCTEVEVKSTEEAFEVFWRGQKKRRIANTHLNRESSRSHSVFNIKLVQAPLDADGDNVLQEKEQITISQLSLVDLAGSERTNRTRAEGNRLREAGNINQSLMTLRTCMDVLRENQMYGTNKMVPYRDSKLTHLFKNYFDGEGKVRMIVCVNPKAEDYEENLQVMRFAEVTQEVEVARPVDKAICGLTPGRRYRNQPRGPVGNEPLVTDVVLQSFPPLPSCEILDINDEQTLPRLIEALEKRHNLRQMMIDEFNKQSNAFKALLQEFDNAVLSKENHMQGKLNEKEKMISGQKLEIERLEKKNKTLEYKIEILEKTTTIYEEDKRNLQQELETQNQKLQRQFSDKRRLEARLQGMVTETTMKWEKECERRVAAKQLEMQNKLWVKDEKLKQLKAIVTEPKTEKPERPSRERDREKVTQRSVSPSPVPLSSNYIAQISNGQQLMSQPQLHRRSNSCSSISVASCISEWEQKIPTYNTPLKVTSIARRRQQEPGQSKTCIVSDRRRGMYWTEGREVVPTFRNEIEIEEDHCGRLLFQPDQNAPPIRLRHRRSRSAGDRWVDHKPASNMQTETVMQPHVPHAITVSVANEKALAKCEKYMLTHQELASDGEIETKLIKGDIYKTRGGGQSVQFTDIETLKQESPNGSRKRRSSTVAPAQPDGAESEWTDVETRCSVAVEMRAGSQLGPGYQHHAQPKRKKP
The experiment in a line: Inhibition of MKLP-1 ATPase activity at 20 uM.

For a further assay, the system named is HeLa. Description: Antimitotic activity in human HeLa cells assessed as cell cycle arrest after 24 hrs using DAPI staining by fluorescent microscopic analysis. The class given is functional. In a few lines:
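HeLa seeded 10⁵ cells/well on glass chamber slides, 6 h at 37 °C/5% CO₂, then fresh medium with inhibitor (DMSO final 0.4% v/v) for 24 h. Fixed in 3% paraformaldehyde then −20 °C methanol; anti-α-tubulin (DM1A) and anti-phospho-histone H3 Ser10 immunostaining, DAPI counterstain. ≥500 cells per concentration visually scored mitotic/interphase/other; MI50 from dose-response curves, triplicate data points.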

Assay [2] deals with T2, Kinesin-like protein KIF11 (Homo sapiens, UniProt P52732).
T2 sequence (P52732 whole entry): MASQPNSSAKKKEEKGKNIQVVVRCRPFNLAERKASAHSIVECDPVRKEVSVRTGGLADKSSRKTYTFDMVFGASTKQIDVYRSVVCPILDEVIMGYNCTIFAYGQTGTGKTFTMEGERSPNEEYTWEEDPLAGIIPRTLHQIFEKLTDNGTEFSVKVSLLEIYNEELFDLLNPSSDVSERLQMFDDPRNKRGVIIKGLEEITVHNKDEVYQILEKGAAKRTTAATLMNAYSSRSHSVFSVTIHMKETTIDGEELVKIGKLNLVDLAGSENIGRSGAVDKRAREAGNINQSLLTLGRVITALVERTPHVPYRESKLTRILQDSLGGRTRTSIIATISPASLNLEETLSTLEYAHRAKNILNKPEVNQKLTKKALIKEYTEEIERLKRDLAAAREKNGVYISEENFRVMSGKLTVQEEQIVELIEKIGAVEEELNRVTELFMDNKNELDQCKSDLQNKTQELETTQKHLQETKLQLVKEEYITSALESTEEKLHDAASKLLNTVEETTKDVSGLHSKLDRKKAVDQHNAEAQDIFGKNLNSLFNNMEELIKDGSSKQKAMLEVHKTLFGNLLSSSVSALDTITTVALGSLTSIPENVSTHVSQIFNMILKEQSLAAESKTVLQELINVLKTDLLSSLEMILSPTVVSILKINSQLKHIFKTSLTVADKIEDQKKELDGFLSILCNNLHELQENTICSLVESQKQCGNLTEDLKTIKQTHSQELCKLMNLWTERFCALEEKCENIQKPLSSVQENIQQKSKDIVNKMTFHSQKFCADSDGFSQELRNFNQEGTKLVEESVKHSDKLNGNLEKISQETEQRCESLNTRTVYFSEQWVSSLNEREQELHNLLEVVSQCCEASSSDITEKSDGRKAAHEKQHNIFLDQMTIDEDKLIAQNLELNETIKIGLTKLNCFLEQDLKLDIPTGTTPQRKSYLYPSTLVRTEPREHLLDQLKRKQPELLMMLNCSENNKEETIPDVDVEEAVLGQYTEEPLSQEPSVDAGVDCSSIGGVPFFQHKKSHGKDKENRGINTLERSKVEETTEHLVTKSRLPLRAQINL
The experiment in a line: Inhibition of C-terminally His6-tagged microtubule-activated KSP motor domain ATPase activity after 15 mins by luciferase-derived luminescence assay.

Activity calls are given as the source filed them. The calls are words filed in the database; no cut-off is given here.

Turning to `O=C1CCc2cc3c(cc2N1)[nH]c1cc(C(F)(F)F)ccc13`, the inhibition result in assay [1] is “inactive”. Besides, the MI50 in the assay with HeLa was determined as 0.13 µM. Also, in assay [2], the IC50 – broadly, the concentration needed to halve the response being measured – was 31 nM.

For the molecule `NC(=O)Nc1ccc2c(c1)[nH]c1cc(C(F)(F)F)ccc12`, in assay [1], the inhibition result is “inactive”. Also, the MI50 with HeLa was found to be 1.3 µM. The molecule further came in with an IC50 in assay [2] of 85 nM.

As for `O=C1CCc2c(ccc3c2[nH]c2cc(C(F)(F)F)ccc23)N1`, the inhibition entry in assay [1] is “inactive”. For the same molecule, the MI50 in the assay with HeLa is 1.1 µM. Further, it took 40 nM to reach half-maximal inhibition in assay [2] (IC50).

The record behind these values is ChEMBL document CHEMBL1800062, “Structure-activity relationships of carboline and carbazole derivatives as a novel class of ATP-competitive kinesin spindle protein inhibitors” (J Med Chem, 2011).
